Data as given in article PMC5668626 (Biochemistry and Biophysics Reports, 2015).
pKd: −log10 of the molar value.

Assays:
[1] = target: T1, PfP2-tetramer (Plasmodium falciparum P2, recombinant) (Plasmodium falciparum, UniProt O00806); test: isothermal titration calorimetry; type: binding
T1 sequence (O00806 1-112): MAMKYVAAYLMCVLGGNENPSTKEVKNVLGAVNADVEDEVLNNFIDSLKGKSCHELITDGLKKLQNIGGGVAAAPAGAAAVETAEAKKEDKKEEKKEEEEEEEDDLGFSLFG
In short: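 Recombinant PfP2 tetramer (0.075 mM) in the sample cell, with buffer in the reference cell, at pH 7.4 and 25 °C. The hydrophobic dye ligand (15 mM, syringe) was added in 50 injections of 5 μl, each lasting 10 s and spaced 4 min apart, with stirring. Titration heats were fitted to a binding model for K, ΔH, ΔS and n.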

[2] = target: Plasmodium falciparum P2 (recombinant) (Plasmodium falciparum); test: SEC

pKd [1]	Compound	stoichiometry N [2]
3.99	O=S(=O)(O)c1cccc2cccc(Nc3ccccc3)c12 [ANS]	
	Plasmodium falciparum P2 (recombinant) (natural protein)	4
